# Only a selection was taken, and hits are over-represented in it overall.
# H69AR inhibit: blocks growth of human H69AR lung tumor cells | H69AR lung tumor viability, ATP luminescence, 72 h; active compounds read low | viability, % at 10 µM | AID 598 | 85,000 tested, 6% active;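 active = viability at or below 40%; inactive = viability above 40%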;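 note: multidrug resistant small cell line overexpressing MRP-1 efflux transporter; 100% = mean luminescence of untreated control wells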
# Fibroblast inh: blocks proliferation of human lung fibroblasts; LL 47 human lung fibroblast viability, ATP luminescence; active compounds read low; viability, % at 10 µM; 85,000 tested, 1.1% active; AID 719;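 active = viability at or below 50% in the single dose screen; inactive = viability above 50%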;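 note: compound exposure lasted 72 h before the ATP readout; 100% = median luminescence of untreated cell-only wells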
#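 Material: Human LL 47 lung fibroblast cells | Input: 1,150 cells/well | Buffer or medium: IMEM plus 15% FBS | Compound dosing: 0.1% DMSO in all compound wells | Times: Overnight cell rest, 72 h compound treatment at 37 °C | Signal: CellTiter-Glo luminescence measuring cellular ATP | Measure: % viability versus median cells-only luminescence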
# HCT116 PTEN-null: growth suppressors of cells with PTEN tumor suppressor deletion; HCT116 PTEN-null viability, CellTiter-Glo, 60 h; active compounds read low; viability, % at 10 µM; 140,000 tested, 1.2% active; AID 827;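 active = viability at or below a set limit, 4 SD under the median of all tested compounds, cut at about 3.7% in these data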;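 note: PTEN knockout HCT116 line with beta catenin targeted HCT116 as companion control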
# bCat KO growth: beta-catenin-lacking colon tumor cell growth suppression; viability, % at 10 µM; HCT116 beta-catenin knockout viability, CellTiter-Glo, 60 h; active compounds read low; 140,000 tested, 1.5% active;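 active = viability at or under a set limit, the compound median less 4 SD, cut at about 6% in these data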;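 note: 0% = Hyamine 1622 control at 20 µM and 100% = untreated cell control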
# HUVEC inhibit: inhibitors of human endothelial cell proliferation; HUVEC proliferation, CellTiter-Glo luminescence, 72 h; active compounds read low; viability, % at 10 µM (by protocol); 86,000 tested, 1.1% active;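 active = viability at or below 30%; inactive = viability above 30%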;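 note: 100% = median luminescence of DMSO-only cell control wells on each plate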
# Starred values were filed as active, the others as inactive; nt = no result given.
SMILES,H69AR inhibit,Fibroblast inh,HCT116 PTEN-null,bCat KO growth,HUVEC inhibit
O=C(COC(=O)C1(c2cccc(F)c2)CCCC1)NCc1ccc2c(c1)OCO2,nt,nt,77,84,nt
Cc1ccccc1NC(NC(=O)OCCn1c([N+](=O)[O-])cnc1C)C(Cl)(Cl)Cl (stereo unspecified),nt,nt,93,94,nt
CN(/N=C/c1ccc(O)cc1O)c1nc(-c2ccccc2)cc(-c2ccccc2)n1,nt,nt,19,16,nt
Cc1oc2c(C)c(O)ccc2c(=O)c1-c1ccc2ccccc2n1,nt,nt,99,98,nt
Cc1cc(NC(=O)CSc2nc(-c3ccco3)cc(C(F)(F)F)n2)n(-c2ccccc2)n1,nt,nt,26,26,nt
O=C(NC(=S)Nc1ccc2c(c1)OCO2)c1ccc(Cl)cc1,nt,nt,64,0.2*,nt
NC(=O)SCC(=O)Nc1ccc(Cl)c(Cl)c1,11*,95,1.4*,1.1*,65
COCCN(C(=O)C(F)(F)F)C(C(=O)NC1CCCCC1)c1ccco1 (stereo unspecified),93,105,81,92,90
CCOCCCNC(=O)c1cc(C)nn1-c1ccccc1,92,93,113,109,95
O=C(CCCCn1c(=O)c2ccccc2n(Cc2ccc(Cl)cc2)c1=O)NCc1ccco1,16*,54,42,53,52
C=C(C)COc1ccc(-c2[nH]ncc2-c2ccccc2)c(O)c1,39*,94,63,73,38
CCc1ccc2[nH]c(=O)c(CN(CCCN3CCOCC3)C(=O)Nc3ccc(Cl)cc3)cc2c1,27*,77,21,21,28*
CC(C)(C)c1ccc(C(=O)NNC(=O)c2ccc(Cl)cc2)cc1,nt,nt,73,74,nt
CC(C)(C)CC(=O)Nc1nn[nH]n1,nt,nt,101,91,nt
c1ccc(-c2nnc(Cn3c4ccccc4c4nc5ccccc5nc43)o2)cc1,11*,91,nt,nt,47
CC(C)NC(=S)Nc1ccc2cn[nH]c2c1,nt,nt,94,103,nt
COc1cc(C)c(Cl)cc1S(=O)(=O)NCc1ccco1,92,108,82,83,94
CN(C)S(=O)(=O)c1ccc(Cl)c(NC(=O)c2ccncc2)c1,nt,nt,91,88,nt
CCOC(=O)N1CCN(c2nc(N(c3ccccc3)c3ccccc3)nc(-n3ccnc3)n2)CC1,21*,92,nt,nt,89
CCOC(=O)CC(NS(=O)(=O)Cc1ccccc1)c1ccc(C)cc1 (stereo unspecified),nt,nt,98,93,nt
CCCOc1ccc(C2/C(=C(\O)c3c(C)[nH]c(C(=O)OC)c3C)C(=O)C(=O)N2CCN(C)C)cc1 (stereo unspecified),94,105,78,81,104
COc1cc2ccccc2cc1C(=O)Nc1ccc(N2CCN(C)CC2)cc1,7.1*,72,nt,nt,9.0*
Cc1cc(N/N=C/c2ccccc2Cl)nc(NCc2ccccc2)n1,nt,nt,26,42,nt
CCCCNC(=S)NNC(=O)c1nn(C)cc1Cl,95,103,99,108,95
CCOc1ccc2nc(N3C(=O)/C(=C/c4ccc(Cl)cc4)NC3=S)sc2c1,nt,nt,35,49,nt
SMILES,H69AR inhibit,Fibroblast inh,HCT116 PTEN-null,bCat KO growth,HUVEC inhibit
COC(=O)CN1C(=O)C(O)(CC(=O)c2ccccc2)c2ccccc21 (stereo unspecified),96,101,102,98,85
COc1ccc(/C=N/NC(=O)CCc2n[nH]c(=O)[nH]c2=O)cc1OC,nt,nt,104,101,nt
CCNc1nc(NCC)nc(N2CC(=O)N(CC(=O)OCC)C2=N)n1,86,97,nt,nt,101
O=C(NCc1ccc(F)cc1)C(=O)Nc1nc(C23CC4CC(CC(C4)C2)C3)cs1,nt,nt,16,16,nt
O=C(NCC1CCCO1)C(c1ccc(F)cc1)N(Cc1ccc(F)cc1)C(=O)Cn1nnc(-c2cccs2)n1 (stereo unspecified),40*,94,66,94,88
CCOC(=O)/C(=C\c1ccccc1)C(=O)c1cc(C(C)=O)c(Nc2ccccc2)s1,2.1*,19*,2.4*,7,3.8*
COC(=O)c1nc(NC2=NCCCCC2)n[nH]1,39*,nt,107,114,94
Cc1ccc(C(=O)N/C(=C/c2ccc(-c3cc(C(F)(F)F)ccc3Cl)o2)C(=O)NCc2cccnc2)cc1,nt,nt,61,63,nt
N#Cc1nc(-c2ccc(OCc3ccccc3Cl)cc2)oc1NCCCn1ccnc1,94,62,19,25,2.6*
CCC(=C(c1ccc(OC)cc1)c1ccc(OC)cc1)c1cn(CC(O)CN2CCN(C)CC2)c2ccccc12 (stereo unspecified),1.6*,21*,1.7*,2.1*,3.0*
CC(C)(C)C1CC=C2C(C#N)=C(N)C(C#N)(C#N)C(c3cccs3)C2C1 (stereo unspecified),65,88,nt,nt,2.1*
O=C(c1ccc(Cn2cc(Br)cn2)cc1)N1CCN(c2ccccc2)CC1,8.8*,90,43,57,55
COc1cc(C(=O)O/N=C2\C=CC(=O)C=C2C)cc(OC)c1OC,nt,nt,27,29,nt
CCOC(=O)N1CCC(Nc2c(-c3ccc(C)c(C)c3)c(=O)c2=O)CC1,33*,100,94,102,94
C=C(C)COc1ccc(-c2nc(N)ncc2-c2ccc(OC)cc2)c(O)c1,10*,93,35,42,99
C=CCn1c(SCC(=O)Nc2ccccc2OC)nnc1-c1ccco1,87,91,71,69,84
COc1ccc(CC(=O)n2nc(-c3ccc(Cl)cc3)nc2NCc2ccco2)cc1,30*,81,70,67,75
O=C(/C=C/c1ccc(Cl)c(Cl)c1)NCc1ccco1,nt,nt,98,95,nt
COc1ccc(/C=C/C(=O)C(C(N)=O)=C2SCCS2)cc1,nt,nt,59,50,nt
COc1ccc(CCn2c(N)c(C(=O)NCc3ccco3)c3nc4ccccc4nc32)cc1OC,24*,111,25,35,80
CCCc1ccc(Oc2cn[nH]c2-c2ccc(O)cc2O)cc1,29*,91,63,64,61
COc1cc(CNC2CCCC2)cc(Cl)c1OCc1ccc(F)cc1,nt,nt,64,48,nt
CCOC(=O)c1[nH]c(COC(=O)c2ccccc2NC(=O)c2ccco2)c(C(=O)OCC)c1C,8.5*,95,92,89,82
O=[N+]([O-])c1cc(S(=O)(=O)C(F)(F)F)ccc1Sc1nc2ccccc2s1,nt,nt,1.5*,1.6*,nt
COc1cccc(-c2noc(N)c2C#N)c1,28*,97,96,91,100
SMILES,H69AR inhibit,Fibroblast inh,HCT116 PTEN-null,bCat KO growth,HUVEC inhibit
COc1cc(/C=C(\C#N)c2nc3ccccc3[nH]2)cc(Br)c1OCc1ccc(F)cc1,nt,nt,2.1*,2.1*,nt
Cc1cc(C)c(NC(=O)CN2C(=O)NC3(CCCCC3)C2=O)c(Cl)c1,29*,88,81,81,81
CCCCCCN1CC(C(=O)OCC)C(=O)C1=O (stereo unspecified),nt,nt,90,89,nt
CCOC(=O)N1CCN(C(=O)CCSc2ccccc2)CC1,96,106,102,99,99
Cc1ccc(CNc2ccc3c(c2)OCO3)c(C)c1,30*,95,14,9,61
CCNC(=S)N/N=C/c1cccc(OCc2c(F)cccc2Cl)c1,nt,nt,62,61,nt
